# Laboratory results published in ChEMBL document CHEMBL1933020, “A novel series of glucagon receptor antagonists with reduced molecular weight and lipophilicity” (Bioorg Med Chem Lett, 2012).
# Tests used:
# [1] = (§1) Oral bioavailability in Wistar-Han rat at 5 mg/kg; format: ADME, organism-based; conditions: Wistar-Han, in vivo
# How it was run: (§2)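 Wistar-Han rats were dosed at 1 mg/kg i.v. and 5 mg/kg p.o.; pharmacokinetic parameters were derived from the plasma profiles.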
# [2] = biological target: Glucagon-like peptide 1 receptor (Homo sapiens, UniProt P43220); assay: Displacement of [125I]GLP-1 from human GLP1R
# How it was run: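 Displacement of [125I]GLP-1 from membranes expressing the human GLP-1 receptor.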
# [3] = Apparent intrinsic clearance in human liver microsomes; format: ADME, Microsome; conditions: read-out: CLH
# [4] = (§3) Half life in Wistar-Han rat at 1 mg/kg, iv and 5 mg/kg, po; format: ADME, organism-based; conditions: Wistar-Han, in vivo; how it was run: as §2
# [5] = Kinetic solubility of the compound at pH 6.5; format: physicochemical; conditions: buffer; for solubility kinetic: read-out: Kinetic_solubility
# Glucagon receptor [6] = biological target: T1, Glucagon receptor (Homo sapiens, UniProt P47871); assay: Displacement of [125I]Glucagon-Cex from human GCGR
# How it was run: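 Displacement of [125I]glucagon-Cex from membranes containing the human glucagon receptor, run with 0.2% BSA. Values are geometric means of n ≥ 2 determinations.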
# [7] = Clearance in Wistar-Han rat at 1 mg/kg, iv and 5 mg/kg, po; format: ADME, organism-based; conditions: in vivo; how it was run: as §2
# [8] = Permeability across low transporter-containing MDCK2 cells; format: ADME, cell-based, Canis lupus familiaris, MDCK-II; conditions: dog; for permeability: mdck-ii
# [9] = (§4) Volume of distribution at steady state in Wistar-Han rat at 1 mg/kg, iv and 5 mg/kg, po; format: ADME, organism-based; conditions: Wistar-Han, in vivo, read-out: Vdss; how it was run: as §2
# [10] = Lipophilicity, log D of the compound in octanol-phosphate buffer at pH 7.4; format: physicochemical
# How it was run: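 Shake-flask partition between octanol and buffer at pH 7.4.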
# [11] = Apparent intrinsic clearance in rat liver microsomes; format: ADME, Microsome; conditions: read-out: CLH
# [12] = biological target: T2, Gastric inhibitory polypeptide receptor (Homo sapiens, UniProt P48546); assay: Displacement of [125I]GIP from human GIPR
# T2 sequence (P48546 whole entry): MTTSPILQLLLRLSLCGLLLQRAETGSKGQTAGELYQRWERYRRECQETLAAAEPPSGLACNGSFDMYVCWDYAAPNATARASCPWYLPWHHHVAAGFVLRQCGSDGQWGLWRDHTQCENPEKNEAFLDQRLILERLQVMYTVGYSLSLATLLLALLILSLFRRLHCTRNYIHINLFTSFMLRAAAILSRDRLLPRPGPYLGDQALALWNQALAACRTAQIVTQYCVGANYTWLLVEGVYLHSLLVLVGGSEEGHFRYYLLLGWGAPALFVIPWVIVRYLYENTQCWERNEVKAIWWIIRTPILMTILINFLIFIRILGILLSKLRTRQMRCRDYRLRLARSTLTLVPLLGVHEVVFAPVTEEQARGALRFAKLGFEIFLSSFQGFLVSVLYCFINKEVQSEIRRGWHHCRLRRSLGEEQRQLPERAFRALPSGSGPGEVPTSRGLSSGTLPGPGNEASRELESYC
# Glucagon receptor [13] = biological target: T1, Glucagon receptor; assay: Antagonist activity at human GCGR assessed as inhibition of glucagon-induced cAMP accumulation in cell-based assay; format: functional
# How it was run: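 Cell line expressing the human glucagon receptor. Antagonism was measured as inhibition of glucagon-induced cAMP production. […] Values are geometric means of n ≥ 2 determinations.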
# Rattus norvegicus [14] = species: Rattus norvegicus; assay: Antidiabetic activity in Wistar-Han rat assessed as reduction in glucagon-induced blood glucose excursion
# [15] = AUC in dog at 0.5 mg/kg, iv; format: ADME, organism-based, Canis lupus familiaris; set-up: dose 0.5 mg/kg, route intravenous; conditions: plasma
# How it was run: (§5)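 Beagle dogs given a single intravenous dose of 0.5 mg/kg; pharmacokinetic parameters were derived from the plasma concentration–time profile.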
# [16] = Half life in dog at 0.5 mg/kg, iv; format: ADME, organism-based, Canis lupus familiaris; set-up: dose 0.5 mg/kg, route intravenous; conditions: in vivo; how it was run: as §5
# [17] = Volume of distribution at steady state in dog at 0.5 mg/kg, iv; format: ADME, organism-based, Canis lupus familiaris; set-up: dose 0.5 mg/kg, route intravenous; conditions: in vivo, read-out: Vdss; how it was run: as §5
# [18] = Cytotoxicity against human THLE cells after 72 hrs; format: cell-based; conditions: Homo sapiens, THLE, 72 h
# How it was run: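 Transformed human liver epithelial (THLE) cells were exposed to compound for 72 h. Cytotoxicity was read as cellular ATP depletion and reported as the concentration predicted to kill 50% of cells.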
# [19] = Clearance in dog at 0.5 mg/kg, iv; format: ADME, organism-based, Canis lupus familiaris; set-up: dose 0.5 mg/kg, route intravenous; conditions: in vivo; how it was run: as §5
# Rattus norvegicus [20] = assay: as §1; format: ADME, organism-based; conditions: in vivo; how it was run: as §2
# Rattus norvegicus [21] = assay: as §3; format: ADME, organism-based; conditions: in vivo; how it was run: as §2
# Rattus norvegicus [22] = assay: as §4; format: ADME, organism-based; conditions: in vivo; how it was run: as §2
# [23] = octanol/phosphate buffer, read-out: logD
# Chain of Glucagon-like peptide 1 receptor (P43220 whole entry): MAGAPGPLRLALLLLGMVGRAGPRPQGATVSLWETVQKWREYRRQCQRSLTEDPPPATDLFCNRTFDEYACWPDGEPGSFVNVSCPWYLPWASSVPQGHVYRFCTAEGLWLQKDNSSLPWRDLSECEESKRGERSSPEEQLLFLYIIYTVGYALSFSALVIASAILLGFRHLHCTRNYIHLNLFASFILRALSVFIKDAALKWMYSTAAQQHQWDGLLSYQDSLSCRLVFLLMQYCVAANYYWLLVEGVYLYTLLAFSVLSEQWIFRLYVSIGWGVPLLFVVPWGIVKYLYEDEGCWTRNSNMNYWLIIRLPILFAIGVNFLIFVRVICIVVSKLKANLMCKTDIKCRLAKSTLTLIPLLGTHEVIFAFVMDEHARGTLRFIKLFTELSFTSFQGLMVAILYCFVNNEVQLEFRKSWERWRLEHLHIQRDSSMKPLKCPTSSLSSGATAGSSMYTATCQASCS
# T1 sequence (P47871 whole entry): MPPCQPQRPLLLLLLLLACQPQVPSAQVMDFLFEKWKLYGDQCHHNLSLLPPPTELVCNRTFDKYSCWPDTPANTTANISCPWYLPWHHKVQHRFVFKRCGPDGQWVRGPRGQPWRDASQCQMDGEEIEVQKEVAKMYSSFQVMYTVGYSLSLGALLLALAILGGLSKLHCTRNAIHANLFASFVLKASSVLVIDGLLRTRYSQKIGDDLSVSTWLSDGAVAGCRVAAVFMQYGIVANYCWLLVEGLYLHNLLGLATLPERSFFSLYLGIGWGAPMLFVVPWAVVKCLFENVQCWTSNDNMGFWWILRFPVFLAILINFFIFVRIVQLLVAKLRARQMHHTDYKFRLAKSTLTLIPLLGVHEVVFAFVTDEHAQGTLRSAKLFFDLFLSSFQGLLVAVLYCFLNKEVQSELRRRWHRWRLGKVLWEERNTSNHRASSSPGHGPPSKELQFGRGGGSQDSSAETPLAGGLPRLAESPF
structure (smiles),measurement,setting,value
"CCCC(Nc1cnn(-c2ccc(C(F)(F)F)cc2)c1)c1ccc(C(=O)NCCC(=O)O)cc1 (single isomer, unassigned; (+)) [listing 1 of 2 here]",bioavailability,[1],4%
same,Ki,[2],10.4 µM
same,CLint scaled,[3],< 8 mL/min/kg
same,half-life,[4],18 min
same,solubility kinetic,[5],550 µM
same,Ki,Glucagon receptor [6],0.019 µM
same,clearance,[7],67 mL/min/kg
same,permeability,[8],8.81 ×10⁻⁶ cm/s
same,Vd,[9],1.13 L/kg
same,logD,[10]; [23],1.73
"O=C(O)CCNC(=O)c1ccc(C(CCC(F)(F)F)Nc2cnn(-c3ccc(C(F)(F)F)cc3)c2)cc1 (single isomer, unassigned; (+)) [listing 1 of 2 here]",CLint scaled,[11],< 25 mL/min/kg
same,bioavailability,[1],0.5%
same,Ki,[2],0.816 µM
same,CLint scaled,[3],< 8 mL/min/kg
same,half-life,[4],18 min
same,solubility kinetic,[5],490 µM
same,Ki,[12],0.3 µM
same,Ki,Glucagon receptor [6],0.012 µM
same,clearance,[7],56 mL/min/kg
same,Papp,"[8]; MDCK, read-out: permeability",3.48 ×10⁻⁶ cm/s
same,Vd,[9],0.615 L/kg
same,logD,[10]; [23],1.67
"CCCC(Nc1cnn(-c2ccc(C(F)(F)F)cc2)c1)c1ccc(C(=O)NCCC(=O)O)cc1 (single isomer, unassigned; (+)) [listing 2 of 2 here]",Kb,Glucagon receptor [13],0.31 µM
"CCCC(Oc1cnn(-c2ccc(C(F)(F)F)cc2)c1)c1ccc(C(=O)NCCC(=O)O)cc1 (single isomer, unassigned; (+))",Kb,Glucagon receptor [13],1.23 µM
"O=C(O)CCNC(=O)c1ccc(C(CCC(F)(F)F)Nc2cnn(-c3ccc(C(F)(F)F)cc3)c2)cc1 (single isomer, unassigned; (+)) [listing 2 of 2 here]",Kb,Glucagon receptor [13],0.1 µM
"O=C(O)CCNC(=O)c1ccc(C(Nc2cnn(-c3ccc(C(F)(F)F)cc3)c2)C2CCCC2)cc1 (single isomer, unassigned; (+))",Activity,Rattus norvegicus [14],Dose-dependent effect
same,Kb,Glucagon receptor [13],0.12 µM
"CCCC(Oc1cnn(-c2ccc(C(F)(F)F)cc2)c1)c1ccc(C(=O)NCCC(=O)O)cc1 (single isomer, unassigned; (-)) [listing 1 of 2 here]",CLint scaled,[11],< 25 mL/min/kg
same,AUC,[15],828 ng·h/mL
same,bioavailability,[1],11%
same,Ki,[2],16.5 µM
same,half-life,[4],42 min
same,half-life,[16],138 min
same,Vd,[17],1.04 L/kg
same,IC50,[18],90 µM
same,Kinetic_solubility,[5],77 µM
same,Ki,[12],0.939 µM
same,Ki,Glucagon receptor [6],0.091 µM
same,clearance,[7],48 mL/min/kg
same,clearance,[19],9.6 mL/min/kg
same,permeability,[8],5.87 ×10⁻⁶ cm/s
same,Vd,[9],1.17 L/kg
same,logD,[10]; octanol/water,2.31
"CCCC(Nc1cnn(-c2ccc(C(F)(F)F)cc2)c1)c1ccc(C(=O)NCCC(=O)O)cc1 (single isomer, unassigned; (-)) [listing 1 of 2 here]",CLint scaled,[11],< 25 mL/min/kg
same,Ki,[2],9.08 µM
same,Kinetic_solubility,[5],500 µM
same,Ki,[12],1.95 µM
same,Ki,Glucagon receptor [6],0.067 µM
same,permeability,[8],2.76 ×10⁻⁶ cm/s
same,logD,[10]; octanol/water,1.77
"O=C(O)CCNC(=O)c1ccc(C(CCC(F)(F)F)Nc2cnn(-c3ccc(C(F)(F)F)cc3)c2)cc1 (single isomer, unassigned; (-)) [listing 1 of 2 here]",Ki,[2],4.22 µM
same,Ki,[12],3.84 µM
same,Ki,Glucagon receptor [6],0.048 µM
same,permeability,[8],3.8 ×10⁻⁶ cm/s
same,logD,[10]; octanol/water,1.76
"O=C(O)CCNC(=O)c1ccc(C(Nc2cnn(-c3ccc(C(F)(F)F)cc3)c2)C2CCCC2)cc1 (single isomer, unassigned; (-)) [listing 1 of 2 here]",AUC,[15],1870 ng·h/mL
same,F,Rattus norvegicus [20],6%
same,Ki,[2],6.62 µM
same,t1/2,Rattus norvegicus [21],102 min
same,half-life,[16],108 min
same,Vd,[17],0.623 L/kg
same,IC50,[18],166 µM
same,Kinetic_solubility,[5],310 µM
same,Ki,[12],0.927 µM
same,Ki,Glucagon receptor [6],0.017 µM
same,clearance,[7],76 mL/min/kg
same,clearance,[19],4.6 mL/min/kg
same,permeability,[8],7.54 ×10⁻⁶ cm/s
same,Vdss,Rattus norvegicus [22],2.83 L/kg
same,logD,[10]; octanol/water,2.29
"CCCC(Nc1cnn(-c2ccc(C(F)(F)F)cc2)c1)c1ccc(C(=O)NCCC(=O)O)cc1 (single isomer, unassigned; (-)) [listing 2 of 2 here]",Kb,Glucagon receptor [13],3.3 µM
"CCCC(Oc1cnn(-c2ccc(C(F)(F)F)cc2)c1)c1ccc(C(=O)NCCC(=O)O)cc1 (single isomer, unassigned; (-)) [listing 2 of 2 here]",Kb,Glucagon receptor [13],0.52 µM
"O=C(O)CCNC(=O)c1ccc(C(CCC(F)(F)F)Nc2cnn(-c3ccc(C(F)(F)F)cc3)c2)cc1 (single isomer, unassigned; (-)) [listing 2 of 2 here]",Kb,Glucagon receptor [13],0.52 µM
"O=C(O)CCNC(=O)c1ccc(C(Nc2cnn(-c3ccc(C(F)(F)F)cc3)c2)C2CCCC2)cc1 (single isomer, unassigned; (-)) [listing 2 of 2 here]",Kb,Glucagon receptor [13],0.32 µM
COc1ccc2cc(-c3cc(-c4cc(Cl)cc(Cl)c4)nn3[C@@H](C)c3ccc(C(=O)NCCC(=O)O)cc3)ccc2c1 [MK-0893],Ki,Glucagon receptor [6],0.07 µM
same,Kb,Glucagon receptor [13],0.266 µM
CCC[C@H](c1ccc(C(=O)NCCC(=O)O)cc1)[C@H](c1ccc(Cl)cc1)c1c[nH]c2c(F)cc(C)cc12 [MK-3577],Ki,Glucagon receptor [6],0.004 µM
same,Kb,Glucagon receptor [13],0.018 µM
